Experimental data taken from ChEMBL document CHEMBL1142253, “Development of dimeric modulators for anti-apoptotic Bcl-2 proteins” (Bioorg Med Chem Lett, 2008).

Assays:
[1] = Induction of cytochrome c release from mouse liver mitochondria; type: functional
Outline: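 Mouse liver mitochondria were isolated by differential centrifugation in Tris-MOPS/EGTA/sucrose buffer pH 7.4 and diluted to 1mg/ml in KCl-based buffer. They were incubated 1 hour at 30 °C with increasing compound concentrations, with DMSO kept equal, then pelleted at 13,000g for 10 minutes. Cytochrome c release was assessed, and the concentration giving 50% release was reported.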

Bcl-2-like protein 2 = target: T1, Bcl-2-like protein 2 (Homo sapiens, UniProt Q92843); assay: Inhibition of Bak peptide binding to human recombinant Bcl-w
T1 sequence (Q92843 whole entry): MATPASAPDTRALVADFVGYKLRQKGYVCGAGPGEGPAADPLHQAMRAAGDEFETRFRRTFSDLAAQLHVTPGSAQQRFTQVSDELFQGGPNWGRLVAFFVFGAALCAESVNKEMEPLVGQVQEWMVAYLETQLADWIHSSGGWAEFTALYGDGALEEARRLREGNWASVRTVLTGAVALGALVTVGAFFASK
Outline: (§1)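 Fluorescence polarization competition against 50 nM fluorescein-labelled Bak peptide, in PBS pH 7.0 with 1 mM DTT. Protein set for 60% peptide complex: Bcl-2 1000 nM, Bcl-XL 880nM, Bcl-w 1200 nM. Compounds added from 3-fold DMSO stock dilutions (10 mM down). Incubation 1 h at 23 °C, read in mP, peptide-only interference subtracted. Ki fitted from FP change versus competitor concentration.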

[2] = target: Apoptosis regulator Bcl-2 (Homo sapiens, UniProt P10415); assay: Inhibition of Bak peptide binding to human recombinant Bcl2; outline: as §1
Sequence of Apoptosis regulator Bcl-2 (P10415 whole entry): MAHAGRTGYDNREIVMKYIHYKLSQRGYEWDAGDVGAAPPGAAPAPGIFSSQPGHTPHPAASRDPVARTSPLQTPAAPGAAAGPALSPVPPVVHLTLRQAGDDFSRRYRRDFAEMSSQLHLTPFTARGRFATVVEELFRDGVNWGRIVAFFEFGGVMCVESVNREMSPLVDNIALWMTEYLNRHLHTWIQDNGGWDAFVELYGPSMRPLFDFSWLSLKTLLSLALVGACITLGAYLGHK

| SMILES | IC50 [1] [µM] | Ki (Bcl-2-like protein 2) [µM] | Ki [2] [µM] |
| --- | --- | --- | --- |
| O=C(O)[C@H](Cc1ccccc1)N1C(=O)/C(=C/c2ccc(Br)cc2)SC1=S | 69.1 |  |  |
| O=C(OCCOCCOCCOC(=O)[C@H](Cc1ccccc1)N1C(=O)/C(=C/c2ccc(Br)cc2)SC1=S)[C@H](Cc1ccccc1)N1C(=O)/C(=C/c2ccc(Br)cc2)SC1=S |  | 88.3 | 161 |
| CCOC(=O)[C@H](Cc1ccccc1)N1C(=O)/C(=C/c2ccc(Br)cc2)SC1=S |  | 116 | 260 |
| O=C(OCCOC(=O)[C@H](Cc1ccccc1)N1C(=O)/C(=C/c2ccc(Br)cc2)SC1=S)[C@H](Cc1ccccc1)N1C(=O)/C(=C/c2ccc(Br)cc2)SC1=S |  | 101 | 243 |
| O=C(OCCOCCOC(=O)[C@H](Cc1ccccc1)N1C(=O)/C(=C/c2ccc(Br)cc2)SC1=S)[C@H](Cc1ccccc1)N1C(=O)/C(=C/c2ccc(Br)cc2)SC1=S |  | 99 | > 1000 |
| CCOC(=O)[C@H](Cc1ccccc1)N1C(=O)/C(=C/c2ccc(OCOc3ccc(/C=C4\SC(=S)N([C@@H](Cc5ccccc5)C(=O)OCC)C4=O)cc3)cc2)SC1=S |  | 39.2 | 226 |

Second part, the molecule after the results:

| IC50 [1] [µM] | Ki (Bcl-2-like protein 2) [µM] | Ki [2] [µM] | SMILES |
| --- | --- | --- | --- |
|  | 2.2 | 4.3 | O=C(O)[C@H](Cc1ccccc1)N1C(=O)/C(=C/c2ccc(OCCOCCOc3ccc(/C=C4\SC(=S)N([C@@H](Cc5ccccc5)C(=O)O)C4=O)cc3)cc2)SC1=S |
|  | 13.7 | 21.2 | O=C(O)[C@H](Cc1ccccc1)N1C(=O)/C(=C/c2ccc(OCCOCCOCCOc3ccc(/C=C4\SC(=S)N([C@@H](Cc5ccccc5)C(=O)O)C4=O)cc3)cc2)SC1=S |
| 6.1 | 1.3 | 1.7 | O=C(O)[C@H](Cc1ccccc1)N1C(=O)/C(=C/c2ccc(OCCOc3ccc(/C=C4\SC(=S)N([C@@H](Cc5ccccc5)C(=O)O)C4=O)cc3)cc2)SC1=S |
|  | 2.3 | 4.3 | O=C(O)[C@H](Cc1ccccc1)N1C(=O)/C(=C/c2ccc(OCOc3ccc(/C=C4\SC(=S)N([C@@H](Cc5ccccc5)C(=O)O)C4=O)cc3)cc2)SC1=S |
